Series [1] concerns Mus musculus. Put plainly: Anticonvulsant activity in CF1 albino mouse assessed as protection against scMet-induced seizures at 50 mg/kg, ip after 0.5 hrs. The series is classed as functional, organism-based. More on the design: dose 50 mg/kg. Summed up: (§1)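 Adult male CF no. 1 albino mice (18-25 g) dosed intraperitoneally with compound suspended in 0.5% methylcellulose (0.01 mL/g). Convulsant challenge given subcutaneously as a 0.85% pentylenetetrazol solution in 0.9% saline. Read-out is animals protected over animals tested, with neurotoxicity scored in parallel.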

Series [2] relates to Mus musculus. Put plainly: Anticonvulsant activity in CF1 albino mouse assessed as protection against maximal electroshock-induced seizures at 50 mg/kg, ip after 4 hrs. The series is classed as functional, organism-based. More on the design: dose 50 mg/kg. The gist of the method: (§2)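 Adult male CF no. 1 albino mice (18-25 g). Test compound suspended in 0.5% methylcellulose and given intraperitoneally at 0.01 mL/g body weight. Maximal electroshock challenge at the stated time. Read-out is the number of animals protected over the number tested; neurotoxicity is scored in parallel.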

The subject of series [3] is Mus musculus. Put plainly: Neurotoxicity in CF1 albino mouse at 150 mg/kg, ip after 4 hrs. In kind it is toxicity, organism-based. More on the design: dose 150 mg/kg, route intraperitoneal. As to conditions: in vivo. Summed up: (§3)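 Male CF no. 1 albino mice (18-25 g) received a single ip dose as a suspension in 0.5% methylcellulose. The read-out was the number of animals showing neurotoxicity (minimal motor impairment) over the number tested.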

Series [4] relates to Mus musculus. Put plainly: Anticonvulsant activity in CF1 albino mouse assessed as protection against scMet-induced seizures at 50 mg/kg, ip after 4 hrs. Details: dose 50 mg/kg. The series is classed as functional, organism-based. Summed up:
as §1

Series [5] has as its system Mus musculus. Put plainly: Anticonvulsant activity in CF1 albino mouse assessed as protection against scMet-induced seizures at 450 mg/kg, ip after 4 hrs. The series is classed as functional, organism-based. More on the design: dose 450 mg/kg. Summed up: as §1
The subject of series [6] is Mus musculus. Put plainly: Anticonvulsant activity in CF1 albino mouse assessed as protection against scMet-induced seizures at 450 mg/kg, ip after 0.5 hrs. The series is classed as functional, organism-based. Details: dose 450 mg/kg. Summed up:
as §1

Series [7] concerns Mus musculus. Put plainly: Anticonvulsant activity in CF1 albino mouse assessed as protection against maximal electroshock-induced seizures at 450 mg/kg, ip after 4 hrs. The series is classed as functional, organism-based. Details: dose 450 mg/kg. The gist of the method:
as §2

Series [8] relates to Mus musculus. Put plainly: Anticonvulsant activity in CF1 albino mouse assessed as protection against maximal electroshock-induced seizures at 150 mg/kg, ip after 4 hrs. More on the design: dose 150 mg/kg. In kind it is functional, organism-based. Summed up: as §2
For orientation: In the maximal electroshock model the usual endpoint is tonic extension of the hind limbs.

Series [9] relates to Mus musculus. Put plainly: Anticonvulsant activity in CF1 albino mouse assessed as protection against maximal electroshock-induced seizures at 150 mg/kg, ip after 0.5 hrs. Details: dose 150 mg/kg. In kind it is functional, organism-based. The gist of the method: as §2
Series [10] has as its system Mus musculus. Put plainly: Anticonvulsant activity in CF1 albino mouse assessed as protection against maximal electroshock-induced seizures at 450 mg/kg, ip after 0.5 hrs. In kind it is functional, organism-based. More on the design: dose 450 mg/kg. The gist of the method: as §2
Series [11] has as its system Mus musculus. Put plainly: Anticonvulsant activity in CF1 albino mouse assessed as protection against maximal electroshock-induced seizures at 50 mg/kg, ip after 0.5 hrs. The series is classed as functional, organism-based. More on the design: dose 50 mg/kg. The gist of the method:
as §2

For series [12], the system named is Mus musculus. Put plainly: Anticonvulsant activity in CF1 albino mouse assessed as protection against scMet-induced seizures at 150 mg/kg, ip after 0.5 hrs. In kind it is functional, organism-based. More on the design: dose 150 mg/kg. Summed up:
as §1

For series [13], the system named is Mus musculus. Put plainly: Neurotoxicity in CF1 albino mouse at 50 mg/kg, ip after 4 hrs. The series is classed as toxicity, organism-based. Details: dose 50 mg/kg, route intraperitoneal. To be noted: in vivo. The gist of the method:
as §3

For series [14], the system named is Mus musculus. Put plainly: Anticonvulsant activity in CF1 albino mouse assessed as protection against scMet-induced seizures at 150 mg/kg, ip after 4 hrs. In kind it is functional, organism-based. More on the design: dose 150 mg/kg. Summed up:
as §1

Series [15] concerns Mus musculus. Put plainly: Neurotoxicity in CF1 albino mouse at 450 mg/kg, ip after 0.5 hrs. To be noted: in vivo. Details: dose 450 mg/kg, route intraperitoneal. In kind it is toxicity, organism-based. The gist of the method:
as §3

Series [16] deals with Mus musculus. Put plainly: Neurotoxicity in ip dosed CF1 albino mouse assessed as minimal motor impairment. The series is classed as toxicity, organism-based. To be noted: mouse, in vivo. Summed up: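 Mice: male CF no. 1 albino (18-25 g), ip dosing in 0.5% methylcellulose. Minimal motor impairment was scored, with doses varied to give four points between no impairment and all animals impaired.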

The species entered for series [17] is Mus musculus. Put plainly: Protective index, ratio of TD50 for CF1 albino mouse to ED50 for 32 mA current-induced CF1 albino mouse seizure model. In kind it is functional. Summed up: (§4)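 Protective index is the mouse TD50 (minimal motor impairment) divided by the 6 Hz test ED50 at 32 or 44 mA. Male CF no. 1 mice were dosed ip in 0.5% methylcellulose, and values came from probit analysis.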

The species named for series [18] is Mus musculus. Put plainly: Protective index, ratio of TD50 for CF1 albino mouse to ED50 for scMet-induced CF1 albino seizure mouse model. The series is classed as functional. Summed up:
(§5)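 Ratio of TD50 to ED50 (MES or scMet) in male CF no. 1 mice (18-25 g) given ip doses in 0.5% methylcellulose. TD50 comes from minimal motor impairment: the dose was varied until four points lay between no impairment and all animals impaired. Both TD50 and ED50 were derived by probit analysis with 95% confidence intervals.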

For series [19], the species on record is Rattus norvegicus. Put plainly: Protective index, ratio of TD50 for albino Sprague-Dawley rat to ED50 for maximal electroshock-induced albino Sprague-Dawley rat seizure model. In kind it is functional. Summed up:
(§6)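 Protective index is the rat TD50 (minimal motor impairment) divided by the ED50 in the MES or sc pentylenetetrazol test. Male Sprague-Dawley rats were dosed orally in 0.5% methylcellulose, and both values came from probit analysis.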

The species named for series [20] is Mus musculus. Put plainly: Protective index, ratio of TD50 for CF1 albino mouse to ED50 for 44 mA-current-induced CF1 albino mouse seizure model. The series is classed as functional. Summed up:
as §4

For series [21], the species on record is Rattus norvegicus. Put plainly: Protective index, ratio of TD50 for albino Sprague-Dawley rat to ED50 for scMet-induced albino Sprague-Dawley rat seizure model. In kind it is functional. Summed up:
as §6

Series [22] concerns Mus musculus. Put plainly: Anticonvulsant activity in ip dosed CF1 albino mouse assessed as protection against scMet-induced seizures. In kind it is functional. The gist of the method:
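Adult male CF no. 1 albino mice (18-25 g) dosed ip with compound suspended in 0.5% methylcellulose (0.01 mL/g body weight). Seizures were induced by subcutaneous pentylenetetrazol, given as a 0.85% solution in 0.9% saline. ED50 was found by varying the dose to give 3-4 points between 0% and 100% protection, then probit analysis with 95% confidence intervals.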

A short description of series [23]: Neurotoxicity in po dosed albino Sprague-Dawley rat assessed as minimal motor impairment. As to conditions: in vivo. The series is classed as toxicity, organism-based. The gist of the method: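 Rats: male Sprague-Dawley (100-150 g), oral dosing in 0.5% methylcellulose. Doses were varied to give four points between no minimal motor impairment and all animals impaired. TD50 and 95% confidence intervals came from probit analysis.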

The test system of series [24] is Mus musculus. Put plainly: Anticonvulsant activity in ip dosed CF1 albino mouse assessed as protection against maximal electroshock-induced seizures. The series is classed as functional. Summed up: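 Male CF no. 1 albino mice (18-25 g) were dosed ip in 0.5% methylcellulose and tested by maximal electroshock. Doses were varied to give 3-4 points between 0% and 100% protection. ED50 with 95% confidence interval came from probit analysis.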

For series [25], the system named is Rattus norvegicus. Put plainly: Anticonvulsant activity in po dosed albino Sprague-Dawley rat assessed as protection against scMet-induced seizures. In kind it is functional. The gist of the method: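 Male Sprague-Dawley albino rats (100-150 g) were dosed orally in 0.5% methylcellulose and tested by MES or by sc pentylenetetrazol (2.82% in 0.9% saline). Doses were varied to give 3-4 points between 0% and 100% protection. ED50 and 95% confidence intervals came from probit analysis.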

Series [26] relates to Mus musculus. Put plainly: Anticonvulsant activity in ip dosed CF1 albino mouse assessed as protection against 32 mA current-induced seizure by 6Hz psychomotor seizure test. The series is classed as functional. Summed up:
(§7)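 In the 6 Hz psychomotor seizure test, male CF no. 1 albino mice (18-25 g) received the compound ip in 0.5% methylcellulose. Stimulation was at 32 or 44 mA. Doses were varied to give 3-4 points between 0% and 100% protection, and ED50 with 95% confidence interval came from probit analysis.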

For series [27], the species on record is Mus musculus. Put plainly: Protective index, ratio of TD50 for CF1 albino mouse to ED50 for maximal electroshock-induced CF1 albino seizure mouse model. The series is classed as functional. The gist of the method:
as §5

In series [28] the test system is Mus musculus. Put plainly: Anticonvulsant activity in ip dosed CF1 albino mouse assessed as protection against 44 mA-current-induced seizure by 6Hz psychomotor seizure test. In kind it is functional. Summed up: as §7
Series [29] deals with Rattus norvegicus. Put plainly: Anticonvulsant activity in po dosed albino Sprague-Dawley rat assessed as protection against maximal electroshock-induced seizures. The series is classed as functional.

The term ED50 denotes the dose at which the effect has come halfway, by size or by number of responders. The term TD50 denotes the 50% point of the dose-response relation for the toxic effect studied.

Take `CC1(C)C(C)(C)C1(Br)C(N)=O`: the Activity result in series [1], in series [2], in [3], in series [4], in [5] and in [6] was “Non-toxic” each time. Further, the Activity entry in series [7], in series [8], in [9], in series [10], in series [11] and in [12] was “Non-toxic” throughout. Besides, the Activity entry is “Non-toxic” in series [13], “Non-toxic” in series [14] and “Toxic” in series [15].
Turning to `CCCC(CCC)C(N)=O` [VALPROMIDE], the ED50 in [16] came out at 81 mg/kg; in series [22], 55 mg/kg; in series [24], 56 mg/kg; in [25], 59 mg/kg; in series [26] it was 57 mg/kg; in series [28] it was 66 mg/kg. The ED50 in series [29] turned out to be 32 mg/kg. Also, the PI is 1.4 in series [17]; 1.5 in series [18]; 2.7 in [19]; 1.2 in series [20]; 1.5 in series [21]; 1.4 in [27]. Also, the TD50 in series [23] was found to be 87 mg/kg.

The values are drawn from ChEMBL document CHEMBL1153988 (J Med Chem, 2009).
